Source: ChEMBL document CHEMBL1154187, “Synthesis and biological evaluation of 2-heteroarylthioalkanoic acid analogues of clofibric acid as peroxisome proliferator-activated receptor alpha agonists” (J Med Chem, 2009)
The source made the active and inactive calls. The rule behind the calls is not given here.

Key:
Type in all cases: functional, cell-based
[1] = biological target: T1, Peroxisome proliferator-activated receptor alpha (Homo sapiens, UniProt Q07869); experiment: Agonist activity at human PPARalpha expressed in HEK293 cells assessed as receptor transactivation at by luciferase reporter gene assay
T1 sequence (Q07869 whole entry): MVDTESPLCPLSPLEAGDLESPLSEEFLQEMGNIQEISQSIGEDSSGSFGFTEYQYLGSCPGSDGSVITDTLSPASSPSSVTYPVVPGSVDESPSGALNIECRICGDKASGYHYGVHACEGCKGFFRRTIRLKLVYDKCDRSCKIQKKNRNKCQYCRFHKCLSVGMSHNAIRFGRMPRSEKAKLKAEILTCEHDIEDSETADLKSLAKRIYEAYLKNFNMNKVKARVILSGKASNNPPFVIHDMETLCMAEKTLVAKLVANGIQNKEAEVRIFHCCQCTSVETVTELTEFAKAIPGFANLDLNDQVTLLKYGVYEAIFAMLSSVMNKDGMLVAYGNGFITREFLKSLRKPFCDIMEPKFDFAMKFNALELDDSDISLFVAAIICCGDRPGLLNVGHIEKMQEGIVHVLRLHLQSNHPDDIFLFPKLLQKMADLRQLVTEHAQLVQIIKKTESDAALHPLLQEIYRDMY
Method in brief: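 Human PPARα reporter-gene transactivation: calcium phosphate co-transfection of receptor plasmid, luciferase reporter and renilla. Ligand in DMSO (≤0.1% v/v final) added 6 h after transfection at five concentrations, 1 to 150 μM. At least three separate experiments, ± SEM.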

[2] = biological target: T2, Peroxisome proliferator-activated receptor alpha (Homo sapiens) (UniProt Q07869); experiment: Agonist activity at human PPARalpha expressed in HEK293 cells assessed as receptor transactivation at 150 uM by luciferase reporter gene assay relative to control
T2 sequence (whole entry): T1 sequence (Q07869 whole entry)
Method in brief: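 Cells co-transfected by calcium phosphate with human PPARα expression plasmid, luciferase reporter and renilla in serum-free medium. Ligand in DMSO (≤0.1% v/v final) added 6 h post-transfection at 150 μM. Luciferase normalized to renilla, expressed as fold activation over untreated cells; at least three separate experiments, mean ± SEM.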

[3] = biological target: T2, Peroxisome proliferator-activated receptor alpha (Homo sapiens); experiment: Agonist activity at PPARalpha in human HepG2 cells assessed as increase in CPT1A mRNA expression at 150 uM after 48 hrs by RTqPCR relative to untreated control
Method in brief: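 HepG2 grown in DMEM + 10% FBS, 37 °C, 5% CO2; 1×10^6 cells seeded in six-well dishes, grown 24 h, then given ligand at 150 μM or DMSO vehicle for 48 h. Total RNA by TRIzol; SYBR Green RTqPCR, primers 150 nM final, 60 ng cDNA, 40 cycles. CPT1A normalized to cyclophilin and to vehicle-treated cells; mean ± SEM of four determinations in duplicate.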

Row | EC50 [1] [µM] | fold change (FC) [2] | fold change (FC) [3] | Activity [3] | Activity [2] | SMILES
1 | 9.3 | 2.7 | – | – | – | CCCC(Sc1nc2cc(Cl)ccc2s1)C(=O)O (racemic)
2 | 1.8 | 2.8 | 2 | – | – | CC(C)(Sc1ccc(Cl)s1)C(=O)O
3 | 73.5 | 4.5 | – | – | – | C[C@@H](Sc1nc2cc(Cl)ccc2s1)C(=O)O
4 | 38.9 | 1.7 | – | – | – | CC(C)(Sc1nc2ccc(Cl)cc2s1)C(=O)O
5 | 69.3 | 3.3 | – | – | – | CCOc1ccc2nc(SC(C)(C)C(=O)O)sc2c1
6 | 1.9 | 2.9 | – | Active | – | COc1ccc2sc(S[C@@H](C)C(=O)O)nc2c1
7 | 9.3 | 3.2 | – | – | – | CC(Sc1nc2cc(Br)ccc2s1)C(=O)O (racemic)
8 | – | – | – | – | inactive | CCCCCCC(Sc1nc2cc(Cl)ccc2s1)C(=O)O (racemic)
9 | – | – | – | – | inactive | CC(Sc1nc2cc(C#N)ccc2s1)C(=O)O (racemic)
10 | 33.3 | 2.9 | – | – | – | COc1ccc2sc(SC(C)C(=O)O)nc2c1 (racemic)
11 | 14.3 | 1.6 | – | – | – | O=C(O)C(Sc1nc2cc(Cl)ccc2s1)c1ccccc1 (racemic)
12 | 2.5 | 4.5 | – | Active | – | CC(C)(Sc1nc2cc(Br)ccc2s1)C(=O)O
13 | 45.8 | 2.6 | – | – | – | CC(C)(Sc1nc2ccc(Br)cc2s1)C(=O)O
14 | – | – | – | – | inactive | CC(C)(Sc1ccccn1)C(=O)O
15 | 45.8 | 2 | – | – | – | COc1ccc2sc(SC(C)(C)C(=O)O)nc2c1
16 | 84.3 | 1.9 | – | – | – | CC(Sc1nc2ccc(Br)cc2s1)C(=O)O (racemic)
17 | 14.8 | 4.7 | – | – | – | CCCC(Sc1nc2ccc(OCC)cc2s1)C(=O)O (racemic)
18 | 55.9 | 2.6 | – | – | – | C[C@H](Sc1nc2cc(Cl)ccc2s1)C(=O)O
19 | 57.3 | 2.3 | – | – | – | COc1ccc2sc(S[C@H](C)C(=O)O)nc2c1
20 | – | – | – | – | inactive | CC(C)(Sc1nc2cc(C(F)(F)F)ccc2s1)C(=O)O
21 | – | – | – | – | inactive | CC(C)(Sc1nc2ccccc2s1)C(=O)O
22 | 46.3 | 1.9 | – | – | – | CC(C)(Sc1nc2cc(C#N)ccc2s1)C(=O)O
23 | – | 1.6 | 2 | – | – | CC(C)(Oc1ccc(Cl)cc1)C(=O)O
24 | 9.8 | 2.6 | – | – | – | CCOc1ccc2nc(SC(C)C(=O)O)sc2c1 (racemic)
25 | – | – | – | – | inactive | CC(C)(Sc1cccs1)C(=O)O
26 | 35.9 | 1.6 | – | – | – | CC(C)(Sc1nc2cc(Cl)ccc2s1)C(=O)O
27 | – | – | – | – | inactive | CC(C)(Sc1nc2ccc(C#N)cc2s1)C(=O)O
28 | 62.5 | 3.4 | – | – | – | CC(Sc1nc2cc(Cl)ccc2s1)C(=O)O (racemic)
29 | 36.1 | 1.7 | – | – | – | CC(C)(Sc1nc2ccc(C(F)(F)F)cc2s1)C(=O)O
